Experimental data reported in ChEMBL document CHEMBL1649176, “Contribution of oxidative damage to antimicrobial lethality” (2009).
Converted amounts (≈) assume the structure as drawn. The source made the active and inactive calls. No cut-off for these calls is given here.

How the values were obtained:
[1] = test system: Escherichia coli; experiment: Antimicrobial activity against Escherichia coli K-12 BW25113 by broth dilution method; format: functional
In short: (§1)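 Broth dilution in LB medium, about 10^5 bacteria per 1-ml tube, with drug concentrations rising in 50% increments. Tubes were incubated overnight at 37°C and read visually. MIC was the lowest concentration that prevented visible growth.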

[2] = test system: Escherichia coli; experiment: Antimicrobial activity against sodB gene-deficient Escherichia coli K-12 DKsodB by broth dilution method; format: functional; in short: as §1
[3] = test system: Escherichia coli; experiment: Antimicrobial activity against sodA gene-deficient Escherichia coli K-12 3144 by broth dilution method; format: functional; in short: as §1
[4] = test system: Escherichia coli; experiment: Antimicrobial activity against sodB gene-deficient Escherichia coli K-12 3145 by broth dilution method; format: functional; in short: as §1
[5] = test system: Escherichia coli; experiment: Antimicrobial activity against sodA, sodB gene-deficient Escherichia coli K-12 3156 by broth dilution method; format: functional; in short: as §1
[6] = test system: Escherichia coli; experiment: Antimicrobial activity against katG gene-deficient Escherichia coli K-12 3157 by broth dilution method; format: functional; in short: as §1
[7] = test system: Escherichia coli; experiment: Antimicrobial activity against ahpC gene-deficient Escherichia coli K-12 3200 by broth dilution method; format: functional; in short: as §1
[8] = test system: Escherichia coli; experiment: Antimicrobial activity against katG,katE gene-deficient Escherichia coli K-12 3201 by broth dilution method; format: functional; in short: as §1
[9] = test system: Escherichia coli; experiment: Antimicrobial activity against katE gene-deficient Escherichia coli K-12 3202 by broth dilution method; format: functional; in short: as §1
[10] = test system: Escherichia coli; experiment: Bactericidal activity against sodA gene-deficient Escherichia coli K-12 3144 at 0.4 ug/ml; format: functional, organism-based
[11] = test system: Escherichia coli; experiment: Bactericidal activity against sodA gene-deficient Escherichia coli K-12 3144 after 2 hrs; format: functional, organism-based
[12] = test system: Escherichia coli; experiment: Bactericidal activity against sodB gene-deficient Escherichia coli K-12 3145 at 0.4 ug/ml; format: functional, organism-based
[13] = test system: Escherichia coli; experiment: Bactericidal activity against sodB gene-deficient Escherichia coli K-12 3145 after 2 hrs; format: functional, organism-based
[14] = test system: Escherichia coli; experiment: Bactericidal activity against Escherichia coli K-12 BW25113 at 100 times MIC; format: functional, organism-based
[15] = test system: Escherichia coli; experiment: Bactericidal activity against katG gene-deficient Escherichia coli K-12 3157 at 100 times MIC; format: functional, organism-based
[16] = test system: Escherichia coli; experiment: Bactericidal activity against ahpC gene-deficient Escherichia coli K-12 3200 at 100 times MIC; format: functional, organism-based
[17] = test system: Escherichia coli; experiment: Bactericidal activity against katG,katE gene-deficient Escherichia coli K-12 3201 at 100 times MIC; format: functional, organism-based
[18] = test system: Escherichia coli; experiment: Bactericidal activity against Escherichia coli K-12 BW25113 after 18 hrs; format: functional; details: K-12 BW25113, 18 h
[19] = test system: Escherichia coli; experiment: Bactericidal activity against sodB gene-deficient Escherichia coli K-12 DK after 18 hrs; format: functional
[20] = test system: Escherichia coli; experiment: Bactericidal activity against sodA gene-deficient Escherichia coli K-12 3144 after 18 hrs; format: functional; details: K-12 3144, 18 h
[21] = test system: Escherichia coli; experiment: Bactericidal activity against sodB gene-deficient Escherichia coli K-12 3145 after 18 hrs; format: functional; details: K-12 3145, 18 h
[22] = test system: Escherichia coli; experiment: Bactericidal activity against sodA, sodB gene-deficient Escherichia coli K-12 3156 after 18 hrs; format: functional; details: K-12 3156, 18 h
[23] = test system: Escherichia coli; experiment: Bactericidal activity against katG gene-deficient Escherichia coli K-12 3157 after 18 hrs; format: functional; details: K-12 3157, 18 h
[24] = test system: Escherichia coli; experiment: Bactericidal activity against ahpC gene-deficient Escherichia coli K-12 3200 after 18 hrs; format: functional; details: K-12 3200, 18 h
[25] = test system: Escherichia coli; experiment: Bactericidal activity against katG,katE gene-deficient Escherichia coli K-12 3201 after 18 hrs; format: functional; details: K-12 3201, 18 h
[26] = test system: Escherichia coli; experiment: Bactericidal activity against katE gene-deficient Escherichia coli K-12 3202 after 18 hrs; format: functional; details: K-12 3202, 18 h

c1ccc(-c2ccccn2)nc1 [DIPYRIDYL]
MIC [1]: 500 µM
MIC [2]: 500 µM
MIC [3]: 500 µM
MIC [4]: 500 µM
MIC [5]: 500 µM
MIC [6]: 500 µM
MIC [7]: 500 µM
MIC [8]: 500 µM
MIC [9]: 500 µM

CCn1cc(C(=O)O)c(=O)c2cc3c(cc21)OCO3
Activity [10]: Active
Activity [11]: Active
Activity [12]: Active
Activity [13]: Active

O=C(N[C@H](CO)[C@H](O)c1ccc([N+](=O)[O-])cc1)C(Cl)Cl
Activity [14]: inactive
Activity [15]: inactive
Activity [16]: inactive
Activity [17]: inactive

CC1(C)S[C@@H]2[C@H](NC(=O)[C@H](N)c3ccccc3)C(=O)N2[C@H]1C(=O)O [AMPICILLIN]
MIC [1]: 15 µg/mL
MIC [2]: 15 µg/mL
MIC [3]: 15 µg/mL
MIC [4]: 15 µg/mL
MIC [5]: 15 µg/mL
MIC [6]: 15 µg/mL
MIC [7]: 15 µg/mL
MIC [8]: 30 µg/mL
MIC [9]: 15 µg/mL
MBC [18]: 80 µg/mL (≈ 229 µM)
MBC [19]: 80 µg/mL (≈ 229 µM)
MBC [20]: 80 µg/mL (≈ 229 µM)
MBC [21]: 80 µg/mL (≈ 229 µM)
MBC [22]: 20 µg/mL (≈ 57.2 µM)
MBC [23]: 80 µg/mL (≈ 229 µM)
MBC [24]: 40 µg/mL (≈ 114 µM)
MBC [25]: 80 µg/mL (≈ 229 µM)
MBC [26]: 80 µg/mL (≈ 229 µM)
